# According to ChEMBL document CHEMBL1122055, “DL-threo-beta-Fluoroaspartate and DL-threo-beta-fluoroasparagine: selective cytotoxic agents for mammalian cells in culture” (J Med Chem, 1982):
# “And” between values parts separate entries of the source, which are not always exact repeats. Equal values may be shown once.
# Key:
# [1] = tested on: H4; assay: Tested for its reversal effect on growth of H4 cells at 133+5 ug/mL concentrations of L-aspargine and DL-threo-beta-fluoroaspartate; format: functional
# Method in brief: (§1)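 Rat hepatoma H4 cells seeded at 1.4×10^4 per 35-mm dish in MEM+. On day 4, fresh MEM+ was added, with treatments including L-aspartate or L-asparagine. Exposure 66 h, then total cell protein per dish measured by Lowry. Results expressed as % of untreated control protein, mean of duplicate dishes.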
# [2] = tested on: H4; assay: Tested for its reversal effect on growth of H4 cells at 330+5 ug/mL concentrations of L-aspargine and DL-threo-beta-fluoroaspartate; format: functional
# Method in brief: (§2)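 H4 hepatoma cells seeded at 8×10^3 per 35-mm dish in F 10+ medium. On day 4, the medium was renewed and treatments started, including L-aspartate or L-asparagine. Incubation 72 h, then Lowry total cell protein per dish. Results reported as % of untreated control, mean of duplicate dishes.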
# [3] = tested on: 7800C1 cell line; assay: Tested for its cytotoxic effect on the growth of the cell strain 7800C1 (1 x 10e 4 (MEM)) at 2 ug/mL dose; format: functional, Rattus norvegicus
# Method in brief: (§3)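 Cells plated in 35-mm dishes at the stated density and medium (F 10+: Ham's F10 + 15% horse serum + 2.5% fetal calf serum; MEM+: Eagle's MEM + 5% horse + 5% fetal calf serum), grown 3 days. All strains then switched to F 10+ before treatment and incubated 4 days. Growth read as total cell protein per dish (Lowry, bovine albumin standard). Single determinations; experiment repeated twice.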
# [4] = tested on: 7800C1 cell line; assay: Tested for its cytotoxic effect on the growth of the cell strain 7800C1 (1 x 10e 4 (MEM)) at 20 ug/mL dose; format: functional, Rattus norvegicus; method in brief: as §3
# [5] = tested on: 7800C1 cell line; assay: Tested for its cytotoxic effect on the growth of the cell strain 7800C1 (1 x 10e 4 (MEM)) at 5 ug/mL dose; format: functional, Rattus norvegicus; method in brief: as §3
# [6] = tested on: 7800C1 cell line; assay: Tested for its cytotoxic effect on the growth of the cell strain 7800C1 (1 x 10e 4 (MEM)) at 10 ug/mL dose; format: functional, Rattus norvegicus; method in brief: as §3
# [7] = tested on: GH4-C1; assay: Tested for its cytotoxic effect on the growth of the cell strain GH4C1 (8 x 10e 4 (F 10+)) at 10 ug/mL dose; format: functional, Rattus norvegicus; method in brief: as §3
# [8] = tested on: GH3; assay: Tested for its cytotoxic effect on the growth of the cell strain GH3 (2 x 10e 4 (F 10+)) at 10 ug/mL dose; format: functional, Rattus norvegicus; method in brief: as §3
# [9] = tested on: GH3; assay: Tested for its cytotoxic effect on the growth of the cell strain GH3 (2 x 10e 4 (F 10+)) at 2 ug/mL dose; format: functional, Rattus norvegicus; method in brief: as §3
# [10] = tested on: GH3; assay: Tested for its cytotoxic effect on the growth of the cell strain GH3 (2 x 10e 4 (F 10+)) at 5 ug/mL dose; format: functional, Rattus norvegicus; method in brief: as §3
# [11] = tested on: GH3; assay: Tested for its cytotoxic effect on the growth of the cell strain GH3 (2 x 10e 4 (F 10+)) at 75 ug/mL dose; format: functional, Rattus norvegicus; method in brief: as §3
# [12] = tested on: GH4-C1; assay: Tested for its cytotoxic effect on the growth of the cell strain GH4C1 (8 x 10e 4 (F 10+)) at 2 ug/mL dose; format: functional, Rattus norvegicus; method in brief: as §3
# [13] = tested on: GH4-C1; assay: Tested for its cytotoxic effect on the growth of the cell strain GH4C1 (8 x 10e 4 (F 10+)) at 20 ug/mL dose; format: functional, Rattus norvegicus; method in brief: as §3
# [14] = tested on: GH4-C1; assay: Tested for its cytotoxic effect on the growth of the cell strain GH4C1 (8 x 10e 4 (F 10+)) at 5 ug/mL dose; format: functional, Rattus norvegicus; method in brief: as §3
# [15] = tested on: GH4-C1; assay: Tested for its cytotoxic effect on the growth of the cell strain GH4C1 (8 x 10e 4 (F 10+)) at 75 ug/mL dose; format: functional, Rattus norvegicus; method in brief: as §3
# [16] = tested on: H4; assay: Tested for its cytotoxic effect on the growth of the cell strain H4 (8 x 10e 3 (MEM)) at 10 ug/mL dose; format: functional; method in brief: as §3
# [17] = tested on: H4; assay: Tested for its cytotoxic effect on the growth of the cell strain H4 (8 x 10e 3 (MEM)) at 2 ug/mL dose; format: functional; method in brief: as §3
# [18] = tested on: H4; assay: Tested for its cytotoxic effect on the growth of the cell strain H4 (8 x 10e 3 (MEM)) at 5 ug/mL dose; format: functional; method in brief: as §3
# [19] = tested on: H4; assay: Tested for its cytotoxic effect on the growth of the cell strain H4 (8 x 10e 3 (MEM)) at 75 ug/mL dose; format: functional; method in brief: as §3
# [20] = tested on: H4; assay: Tested for its reversal effect on growth of H4 cells at 5 ug/mL concentrations of L-aspargine and DL-threo-beta-fluoroaspartate; format: functional
# [21] = tested on: MH1C1; assay: Tested for its cytotoxic effect on the growth of the cell strain MH1C1 (1 x 10e 4 (F 10+)) at 10 ug/mL dose; format: functional; method in brief: as §3
# [22] = tested on: MH1C1; assay: Tested for its cytotoxic effect on the growth of the cell strain MH1C1 (1 x 10e 4 (F 10+)) at 2 ug/mL dose; format: functional; method in brief: as §3
# [23] = tested on: MH1C1; assay: Tested for its cytotoxic effect on the growth of the cell strain MH1C1 (1 x 10e 4 (F 10+)) at 20 ug/mL dose; format: functional; method in brief: as §3
# [24] = tested on: MH1C1; assay: Tested for its cytotoxic effect on the growth of the cell strain MH1C1 (1 x 10e 4 (F 10+)) at 5 ug/mL dose; format: functional; method in brief: as §3
# [25] = tested on: MH1C1; assay: Tested for its cytotoxic effect on the growth of the cell strain MH1C1 (1 x 10e 4 (F 10+)) at 75 ug/mL dose; format: functional; method in brief: as §3
# [26] = tested on: R5; assay: Tested for its cytotoxic effect on the growth of the cell strain R5 (1 x 10e 3 (F 10+)) at 10 ug/mL dose; format: functional; method in brief: as §3
# [27] = tested on: R5; assay: Tested for its cytotoxic effect on the growth of the cell strain R5 (1 x 10e 3 (F 10+)) at 2 ug/mL dose; format: functional; method in brief: as §3
# [28] = tested on: R5; assay: Tested for its cytotoxic effect on the growth of the cell strain R5 (1 x 10e 3 (F 10+)) at 20 ug/mL dose; format: functional; method in brief: as §3
# [29] = tested on: R5; assay: Tested for its cytotoxic effect on the growth of the cell strain R5 (1 x 10e 3 (F 10+)) at 5 ug/mL dose; format: functional; method in brief: as §3
# [30] = tested on: R5; assay: Tested for its cytotoxic effect on the growth of the cell strain R5 (1 x 10e 3 (F 10+)) at 75 ug/mL dose; format: functional; method in brief: as §3
# [31] = tested on: H4; assay: Tested for its cytotoxic effect on the growth of the cell strain H4 (8 x 10e 3 (MEM)) at 20 ug/mL dose; format: functional; method in brief: as §3
# [32] = tested on: 7800C1 cell line; assay: Tested for its cytotoxic effect on the growth of the cell strain 7800C1 (1 x 10e 4 (MEM)) at 75 ug/mL dose; format: functional, Rattus norvegicus; method in brief: as §3
# [33] = tested on: GH3; assay: Tested for its cytotoxic effect on the growth of the cell strain GH3 (2 x 10e 4 (F 10+)) at 20 ug/mL dose; format: functional, Rattus norvegicus; method in brief: as §3
# [34] = tested on: H4 (Rattus norvegicus); assay: Tested for its reversal effect on growth of H4 cells at 133 ug/mL concentrations of L-aspargine and DL-threo-beta-fluoroaspartate
# [35] = tested on: H4 (Rattus norvegicus); assay: Tested for its reversal effect on growth of H4 cells at 330 ug/mL concentrations of L-aspargine and DL-threo-beta-fluoroaspartate
# [36] = tested on: H4; assay: Tested for its reversal effect on growth of H4 cells at 133 + 50 ug/mL concentrations of L-aspargine and DL-threo-beta-fluoroaspartate; format: functional; method in brief: as §1
# [37] = tested on: H4; assay: Tested for its reversal effect on growth of H4 cells at 330 + 40 ug/mL concentrations of L-aspargine and DL-threo-beta-fluoroaspartate; format: functional; method in brief: as §2
structure (smiles),measurement,setting,value
NC(C(=O)O)C(F)C(=O)O.N[C@@H](CC(=O)O)C(=O)O (mixture of isomers),Cell protein in untreated control,[1],79%
same,Cell protein in untreated control,[2],78%
NC(C(=O)O)C(F)C(=O)O (racemic),Cell protein,[3],10 ug dish-1
same,Cell protein,[4],6 ug dish-1
same,Cell protein,[5],9 ug dish-1
same,Cell protein,[6],249 ug dish-1
same,Cell protein,[7],126 ug dish-1
same,Cell protein,[8],104 ug dish-1
same,Cell protein,[9],69 ug dish-1
same,Cell protein,[10],23 ug dish-1
same,Cell protein,[11],61 ug dish-1
same,Cell protein,[12],96 ug dish-1
same,Cell protein,[13],36 ug dish-1
same,Cell protein,[14],98 ug dish-1
same,Cell protein,[15],126 ug dish-1
same,Cell protein,[16],150 ug dish-1
same,Cell protein,[17],114 ug dish-1
same,Cell protein,[18],9 ug dish-1
same,Cell protein,[19],156 ug dish-1
same,Cell protein in untreated control,[20],0% and 5%
same,Cell protein,[21],159 ug dish-1
same,Cell protein,[22],154 ug dish-1
same,Cell protein,[23],140 ug dish-1
same,Cell protein,[24],167 ug dish-1
same,Cell protein,[25],149 ug dish-1
same,Cell protein,[26],122 ug dish-1
same,Cell protein,[27],128 ug dish-1
same,Cell protein,[28],50 ug dish-1
same,Cell protein,[29],98 ug dish-1
same,Cell protein,[30],90 ug dish-1
same,Cell protein,[31],4 ug dish-1
same,Cell protein,[32],229 ug dish-1
same,Cell protein,[33],22 ug dish-1
NC(=O)C[C@H](N)C(=O)O [ASPARAGINE],Cell protein in untreated control,[34],103%
same,Cell protein in untreated control,[35],100%
NC(=O)C(F)[C@H](N)C(=O)O.N[C@@H](CC(=O)O)C(=O)O (mixture of isomers; form 1),Cell protein in untreated control,[36],68%
same,Cell protein in untreated control,[37],93%
